KCNQ1 pot = potentiates or activates the human KCNQ1 potassium channel | 0.35% of 310,000 active | CHO-K1 KCNQ1, thallium flux FluxOR fluorescence; active compounds read high | B-score at 10 µM | P51787 | AID 2648;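 active means fluorescence ratio B-score, a plate-corrected score, at least three library SD, with initial intensity B-score within 5 SD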
Target sequence (P51787 whole entry, looked up): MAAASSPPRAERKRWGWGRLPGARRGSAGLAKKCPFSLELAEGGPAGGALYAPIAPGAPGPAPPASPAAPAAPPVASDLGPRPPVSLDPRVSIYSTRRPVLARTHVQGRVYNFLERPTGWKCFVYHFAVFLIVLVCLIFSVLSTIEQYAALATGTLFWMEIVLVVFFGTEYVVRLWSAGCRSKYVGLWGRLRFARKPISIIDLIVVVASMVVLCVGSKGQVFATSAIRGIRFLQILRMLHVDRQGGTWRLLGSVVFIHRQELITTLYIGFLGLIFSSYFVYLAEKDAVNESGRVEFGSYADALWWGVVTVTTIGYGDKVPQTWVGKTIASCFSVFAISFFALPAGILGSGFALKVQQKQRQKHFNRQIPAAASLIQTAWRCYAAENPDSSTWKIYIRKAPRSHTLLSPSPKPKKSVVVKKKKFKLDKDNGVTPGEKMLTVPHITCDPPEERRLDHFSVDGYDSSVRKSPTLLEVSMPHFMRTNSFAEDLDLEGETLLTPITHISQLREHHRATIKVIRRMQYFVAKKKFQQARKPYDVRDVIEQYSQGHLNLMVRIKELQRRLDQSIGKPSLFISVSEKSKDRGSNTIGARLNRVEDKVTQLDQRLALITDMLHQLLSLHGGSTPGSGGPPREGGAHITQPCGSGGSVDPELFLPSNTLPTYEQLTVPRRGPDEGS
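Assay system: CHO-K1 cells stably expressing KCNQ1; Medium: assay buffer with matched DMSO; Also added: K+/Tl+ depolarizing stimulus; Dosing: single dose; Timing: dye 90 min, compound 20 min, room temperature; Measured by: kinetic FluxOR thallium fluorescence, 10-s 1-Hz baseline, 110-s post-stimulus read; Read-out: peak-minus-minimum fluorescence over initial fluorescence, negative-control normalized, B-scored.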
hERG protect = hERG (human) protection from proarrhythmic block; activation (rescue from dofetilide block), less the hit threshold, % at 10 µM; CHO-hERG, FluxOR thallium flux, dofetilide IC70 present; Q12809; 0.51% of 310,000 active; AID 1511;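 active means activation above the mean of controls blocked by dofetilide plus 5 SD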;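 further: thallium influx through hERG after potassium depolarization seen as dye fluorescence rise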
KCNK9 block = human KCNK9 channel inhibition; 1.2% of 310,000 active; AID 488922; B-score at 10 µM; Q9NPC2; HEK293 KCNK9, FluxOR thallium flux fluorescence; active compounds read low;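 active means ratio B-score over 3 SD below the library mean, with starting fluorescence within 5 SD of its mean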;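 further: negative B-score means less thallium flux so channel inhibition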
KCNK3 inh = human KCNK3 channel inhibition, primary screen | AID 602410 | 0.84% of 340,000 active | B-score at 10 µM | CHO-KCNK3 thallium flux, FluxOR fluorescence; active compounds read low;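 active means B-score under library mean minus 4 SD, starting fluorescence ratio at most library mean plus 5 SD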;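 further: more negative B-score means stronger inhibition of thallium flux through KCNK3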
KCNQ1 block = blocks the human KCNQ1 potassium channel | CHO-K1 KCNQ1, FluxOR thallium flux fluorescence; active compounds read high | B-score at 10 µM | 1.3% of 310,000 active | AID 2642;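 active means compounds whose thallium flux B-score, printed positive for inhibition, exceeds three library SD while starting fluorescence stays within three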;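 further: channel opened by potassium depolarization with thallium stimulus after 20 min compound exposure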
Kir21 block = blocks the mouse Kir2.1 inward-rectifier potassium channel; P35561; HEK293-Kir2.1, FluxOR thallium flux fluorescence; active compounds read low; B-score at 10 µM; 0.85% of 310,000 active; AID 1672;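 active means fluorescence ratio B-score at or below minus 3 SD of library scores, with starting-brightness B-score within 2 SD, cut at about -4.2 in these data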;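 further: channel flux triggered by added potassium and thallium sulfate stimulus; B-score of peak minus minimum fluorescence over baseline after thallium stimulus; more negative B-score means stronger Kir2.1 block with less thallium influx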
Hits are given with their value; – = inactive; · = not tested or not shown. Sampled rows, rich in hits. Any-hit rate of the full collection: about 3.7%.

SMILES	KCNQ1 pot	hERG protect	KCNK9 block	KCNK3 inh	KCNQ1 block	Kir21 block
S=c1nc[nH]c2c1cnn2-c1ccccc1	19	–	–	–	–	–
COc1ccc(-c2cc(C(F)(F)F)nc(S(C)(=O)=O)n2)cc1	–	–	–	–	6	–
Cc1nc2scc(-c3ccccc3)c2c(=O)n1N=C1C=CC(=O)C=C1	–	–	–	·	–	-6.79
CCN(CC)P(=O)(Nc1ccc(C)cc1Br)c1ccc(N(C)C)cc1NC(=O)c1ccco1 (configuration not stated)	–	–	–	–	7	–
Cc1ccc(N(CC(=O)Nc2cc(Cl)ccc2Oc2ccccc2)S(C)(=O)=O)c(C)c1	–	–	–	–	–	–
O=C(COc1ccc2c(c1)OCO2)Nc1ccccc1F	–	–	–	–	–	–
CC(=O)N1c2ccc(S(=O)(=O)NCCC(=O)N3CCC(C)CC3)cc2CC1C (configuration not stated)	–	–	–	–	–	–
O=C(c1ccccc1O)N1N=C(c2ccccc2)CC1(O)C(F)(F)F (configuration not stated)	–	–	–	–	6	–
CCOC(=O)[C@@H]1[C@H]2COc3cc(OC)ccc3[C@H]2N2C(=O)N(c3cccc(F)c3)C(=O)[C@@]12C	·	·	·	–	·	·
C/C(=N\OCc1nc2ccccc2c(=O)n1/N=C/c1cc(C)cc([N+](=O)[O-])c1O)c1ccccc1	–	–	–	–	9	–
Cc1cc(Cl)n2c(nc3ccccc32)c1C#N	–	–	–	–	6	–
O=C(OCC(=O)N1CCN(c2ccccc2)CC1)c1cccc(Cl)c1	–	–	–	–	–	–
CCOC(=O)N1CCC(NC(=O)CSc2cc(=O)n(CC)c3ccccc23)CC1	–	–	-7.06	–	–	–
COC(=O)C1=C(C)N(CCCC(=O)O)C(=O)NC1c1ccc(C#N)cc1 (configuration not stated)	–	–	–	–	–	–
CC(C)(C)NC(=O)NC(=O)COC(=O)c1c(F)cccc1Cl	–	–	–	–	–	–
OC(CN1CCN(Cc2ccccc2)CC1)Cn1c2ccccc2c2ccccc21 (configuration not stated)	–	–	–	–	–	-4.39
OCCN1CCN(CC#CCC(c2ccccc2)c2ccccc2)CC1	–	–	–	–	–	-5.7
Cc1ccnc(NS(=O)(=O)c2ccc(NC(=O)C3C4C=CC(C4)C3C(=O)O)cc2)n1 (configuration not stated)	–	–	–	–	–	–
COC(=O)[C@H](C)NC(=O)NCc1ccccc1	–	–	–	–	–	–
COc1ccc(C(=O)COC(=O)c2cnc(C)cn2)cc1OC	·	·	·	–	·	·
Cc1ccc(N2CCN(C(=S)Nc3ccccc3C)CC2)cc1	–	–	–	–	–	–
COc1ccc(CN(C)C(=O)CCN2C(=O)c3ccccc3C2=O)c(OC)c1OC	–	–	–	–	–	–
COc1cc(/C=C2/C(=N)N3C(SC)=NSC3=NC2=O)ccc1OC(=O)c1ccco1	–	–	–	–	–	-4.6
CC(C)(Oc1ccc(Br)cc1Cl)C(=O)Nc1ccon1	–	–	–	–	–	–
COc1ccc([N+](=O)[O-])cc1NC(=O)CSCc1cc(C)cc(C)c1	–	–	–	–	–	-8.74
SMILES	KCNQ1 pot	hERG protect	KCNK9 block	KCNK3 inh	KCNQ1 block	Kir21 block
O=C(Cc1ccc(Cl)c(Cl)c1)Nc1ccccc1N1CCCC1	–	–	–	–	–	–
O=Cc1ccnc(-c2ccc(OC(=O)c3ccco3)cc2)n1	–	–	–	–	–	-5.41
Cc1csc(NC(=S)NC(=O)c2ccccc2)n1	–	4.7	–	–	–	–
CC(Oc1cccc(Cl)c1)C(=O)NCCCCc1ccccc1 (configuration not stated)	–	–	–	–	–	-5.5
COc1ccc(C(F)(F)F)cc1N/C=C/c1nnnn1-c1ccc(C)cc1	–	–	-6.72	–	–	–
COc1ccc(CCNC(=O)COC(=O)C23CC4CC(CC(C4)C2)C3)cc1	–	–	–	–	–	-7.3
c1ccc(CCN=C2CCCc3c2[nH]c2ccccc32)cc1	–	–	–	–	–	-12
O=C(CN(Cc1ccccc1Cl)S(=O)(=O)c1ccc(Cl)cc1)N/N=C/c1ccc(C(=O)O)cc1	–	–	–	–	–	–
Cc1ccc(C(=O)NCC(=O)NC2CCC(C)CC2)s1 (configuration not stated)	·	·	·	–	·	·
CN1CCN(CCCN2c3ccccc3Sc3ccc(C(F)(F)F)cc32)CC1	–	–	–	–	6	-4.43
COc1ccc(CCN=C(NS(=O)(=O)c2ccccc2)c2ccccc2)cc1OC	–	12	–	–	–	–
CCOC(=O)c1c(NC(=O)CN2CCOCC2)sc2c1CC(C)(C)OC2	–	–	–	–	–	–
Clc1cccc(CN2CCC(Cc3ccccc3)CC2)c1	–	–	–	–	–	-7.2
COn1c2c(c3c4no[n+]([O-])c4ccc31)CCCC2	–	–	–	–	–	–
O=C(CSCC(=O)N1CCN(c2ccccc2)CC1)Nc1nc(-c2ccc(Cl)s2)cs1	–	–	–	–	–	–
Cc1nn(-c2ccccc2)c(N)c1N=Nc1ccc(Cl)cc1	–	–	–	–	–	–
COc1ccc(CNCC(O)(c2ccccc2)c2ccc(Cl)cc2)cc1 (configuration not stated)	–	–	–	–	–	-5.9
CN(C(=O)CCn1c(=S)oc2ccccc21)c1ccc(F)cc1	–	–	–	–	–	-5.6
CCOC(=O)c1ccc(-c2c(-c3ccc4c(c3)OCO4)noc2-c2ccsc2)cc1F	–	–	–	–	–	–
COCC1CCCCN1C(=O)c1cc(COc2ccc3ncccc3c2)on1 (configuration not stated)	–	–	–	–	–	–
Cc1ccc(-n2cccc2/C=C2/C(=N)N3C(=NC2=O)SN=C3S(C)(=O)=O)cc1	–	–	–	–	10	–

Bioassay records (PubChem BioAssay)
